Measurements as given in ChEMBL document CHEMBL1123145, “Synthesis of pyrrolizidine alkaloids indicine, intermedine, lycopsamine, and analogues and their N-oxides. Potential antitumor agents” (1985).

Experiments:
Format in all cases: functional, Mus musculus
[1] = system: P388; test: Number of Survivors determined for antitumor activity against P388 Lymphocytic Leukemia system on day 5 at a dose of 192 mg/kg (6 out of 6)
[2] = system: P388; test: Number of Survivors determined for antitumor activity against P388 Lymphocytic Leukemia system on day 5 at a dose of 24 mg/kg (6 out of 6)
[3] = system: P388; test: Survival rate of the animals determined for antitumor activity against P388 Lymphocytic Leukemia system at a dose of 192 mg/kg
[4] = system: P388; test: Survival rate of the animals determined for antitumor activity against P388 Lymphocytic Leukemia system at a dose of 24 mg/kg
[5] = system: P388; test: Number of Survivors determined for antitumor activity against P388 Lymphocytic Leukemia system on day 5 at a dose of 48 mg/kg (6 out of 6)
[6] = system: P388; test: Weight difference observed in survivors treated for antitumor activity against P388 Lymphocytic Leukemia system at a dose of 192 mg/kg
[7] = system: P388; test: Weight difference observed in survivors treated for antitumor activity against P388 Lymphocytic Leukemia system at a dose of 96 mg/kg
[8] = system: P388; test: Survival rate of the animals determined for antitumor activity against P388 Lymphocytic Leukemia system at a dose of 48 mg/kg
[9] = system: P388; test: Weight difference observed in survivors treated for antitumor activity against P388 Lymphocytic Leukemia system at a dose of 24 mg/kg
[10] = system: P388; test: Weight difference observed in survivors treated for antitumor activity against P388 Lymphocytic Leukemia system at a dose of 48 mg/kg
[11] = system: P388; test: Number of Survivors determined for antitumor activity against P388 Lymphocytic Leukemia system on day 5 at a dose of 96 mg/kg(6 out of 6)
[12] = system: P388; test: Survival rate of the animals determined for antitumor activity against P388 Lymphocytic Leukemia system at a dose of 96 mg/kg
[13] = system: P388; test: Number of Survivors determined for antitumor activity against P388 Lymphocytic Leukemia system on day 5 at a dose of 1600 mg/kg (Group I) (6 out of 6)
[14] = system: P388; test: Number of Survivors determined for antitumor activity against P388 Lymphocytic Leukemia system on day 5 at a dose of 1600 mg/kg (Group II)(6 out of 6)
[15] = system: P388; test: Number of Survivors determined for antitumor activity against P388 Lymphocytic Leukemia system on day 5 at a dose of 1600 mg/kg (Group III)(5 out of 6)
[16] = system: P388; test: Number of Survivors determined for antitumor activity against P388 Lymphocytic Leukemia system on day 5 at a dose of 1600 mg/kg (Group IV)(5 out of 6)
[17] = system: P388; test: Number of Survivors determined for antitumor activity against P388 Lymphocytic Leukemia system on day 5 at a dose of 200 mg/kg (Group I)(6 out of 6)
[18] = system: P388; test: Number of Survivors determined for antitumor activity against P388 Lymphocytic Leukemia system on day 5 at a dose of 200 mg/kg (Group II)(6 out of 6)
[19] = system: P388; test: Number of Survivors determined for antitumor activity against P388 Lymphocytic Leukemia system on day 5 at a dose of 200 mg/kg (Group IV)(6 out of 6)
[20] = system: P388; test: Survival rate of the animals determined for antitumor activity against P388 Lymphocytic Leukemia system at a dose of 400 mg/kg (Group III)
Method in brief: (§1)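 P388 lymphocytic leukemia screen run in separate test groups (I–IV). Each group includes its own indicine N-oxide internal control, listed as the group's first entry. Survival and survivor weight change are read against that control. Material was limited, so some analogues were screened up to about 200 mg/kg maximum.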

[21] = system: P388; test: Survival rate of the animals determined for antitumor activity against P388 Lymphocytic Leukemia system at a dose of 1600 mg/kg (Group I)
[22] = system: P388; test: Weight difference observed in survivors treated for antitumor activity against P388 Lymphocytic Leukemia system at a dose of 800 mg/kg (Group I)
[23] = system: P388; test: Weight difference observed in survivors treated for antitumor activity against P388 Lymphocytic Leukemia system at a dose of 800 mg/kg (Group II)
[24] = system: P388; test: Weight difference observed in survivors treated for antitumor activity against P388 Lymphocytic Leukemia system at a dose of 800 mg/kg (Group III)
[25] = system: P388; test: Weight difference observed in survivors treated for antitumor activity against P388 Lymphocytic Leukemia system at a dose of 800 mg/kg (Group IV)
[26] = system: P388; test: Survival rate of the animals determined for antitumor activity against P388 Lymphocytic Leukemia system at a dose of 1600 mg/kg (Group II)
[27] = system: P388; test: Survival rate of the animals determined for antitumor activity against P388 Lymphocytic Leukemia system at a dose of 200 mg/kg (Group I)
[28] = system: P388; test: Survival rate of the animals determined for antitumor activity against P388 Lymphocytic Leukemia system at a dose of 200 mg/kg (Group II); method in brief: as §1
[29] = system: P388; test: Survival rate of the animals determined for antitumor activity against P388 Lymphocytic Leukemia system at a dose of 200 mg/kg (Group III); method in brief: as §1
[30] = system: P388; test: Survival rate of the animals determined for antitumor activity against P388 Lymphocytic Leukemia system at a dose of 200 mg/kg (Group IV); method in brief: as §1
[31] = system: P388; test: Survival rate of the animals determined for antitumor activity against P388 Lymphocytic Leukemia system at a dose of 400 mg/kg (Group I); method in brief: as §1
[32] = system: P388; test: Survival rate of the animals determined for antitumor activity against P388 Lymphocytic Leukemia system at a dose of 400 mg/kg (Group II); method in brief: as §1
[33] = system: P388; test: Number of Survivors determined for antitumor activity against P388 Lymphocytic Leukemia system on day 5 at a dose of 400 mg/kg (Group I)(6 out of 6)
[34] = system: P388; test: Number of Survivors determined for antitumor activity against P388 Lymphocytic Leukemia system on day 5 at a dose of 400 mg/kg (Group II)(6 out of 6)
[35] = system: P388; test: Number of Survivors determined for antitumor activity against P388 Lymphocytic Leukemia system on day 5 at a dose of 400 mg/kg (Group III)(6 out of 6)
[36] = system: P388; test: Number of Survivors determined for antitumor activity against P388 Lymphocytic Leukemia system on day 5 at a dose of 400 mg/kg (Group IV)(6 out of 6)
[37] = system: P388; test: Weight difference observed in survivors treated for antitumor activity against P388 Lymphocytic Leukemia system at a dose of 200 mg/kg (Group I); method in brief: as §1
[38] = system: P388; test: Weight difference observed in survivors treated for antitumor activity against P388 Lymphocytic Leukemia system at a dose of 200 mg/kg (Group II); method in brief: as §1
[39] = system: P388; test: Weight difference observed in survivors treated for antitumor activity against P388 Lymphocytic Leukemia system at a dose of 200 mg/kg (Group III); method in brief: as §1
[40] = system: P388; test: Weight difference observed in survivors treated for antitumor activity against P388 Lymphocytic Leukemia system at a dose of 200 mg/kg (Group IV); method in brief: as §1
[41] = system: P388; test: Survival rate of the animals determined for antitumor activity against P388 Lymphocytic Leukemia system at a dose of 400 mg/kg (Group IV); method in brief: as §1
[42] = system: P388; test: Weight difference observed in survivors treated for antitumor activity against P388 Lymphocytic Leukemia system at a dose of 400 mg/kg (Group I); method in brief: as §1
[43] = system: P388; test: Weight difference observed in survivors treated for antitumor activity against P388 Lymphocytic Leukemia system at a dose of 400 mg/kg (Group II); method in brief: as §1
[44] = system: P388; test: Weight difference observed in survivors treated for antitumor activity against P388 Lymphocytic Leukemia system at a dose of 400 mg/kg (Group III); method in brief: as §1
[45] = system: P388; test: Weight difference observed in survivors treated for antitumor activity against P388 Lymphocytic Leukemia system at a dose of 400 mg/kg (Group IV); method in brief: as §1
[46] = system: P388; test: Weight difference observed in survivors treated for antitumor activity against P388 Lymphocytic Leukemia system at a dose of 1600 mg/kg (Group I); method in brief: as §1
[47] = system: P388; test: Weight difference observed in survivors treated for antitumor activity against P388 Lymphocytic Leukemia system at a dose of 1600 mg/kg (Group III); method in brief: as §1
[48] = system: P388; test: Number of Survivors determined for antitumor activity against P388 Lymphocytic Leukemia system on day 5 at a dose of 800 mg/kg (Group I)(6 out of 6)
[49] = system: P388; test: Number of Survivors determined for antitumor activity against P388 Lymphocytic Leukemia system on day 5 at a dose of 800 mg/kg (Group II)(6 out of 6)
[50] = system: P388; test: Number of Survivors determined for antitumor activity against P388 Lymphocytic Leukemia system on day 5 at a dose of 800 mg/kg (Group III)(6 out of 6)
[51] = system: P388; test: Number of Survivors determined for antitumor activity against P388 Lymphocytic Leukemia system on day 5 at a dose of 800 mg/kg (Group IV)(6 out of 6)
[52] = system: P388; test: Survival rate of the animals determined for antitumor activity against P388 Lymphocytic Leukemia system at a dose of 800 mg/kg (Group I); method in brief: as §1
[53] = system: P388; test: Survival rate of the animals determined for antitumor activity against P388 Lymphocytic Leukemia system at a dose of 800 mg/kg (Group II); method in brief: as §1
[54] = system: P388; test: Survival rate of the animals determined for antitumor activity against P388 Lymphocytic Leukemia system at a dose of 800 mg/kg (Group III); method in brief: as §1
[55] = system: P388; test: Survival rate of the animals determined for antitumor activity against P388 Lymphocytic Leukemia system at a dose of 800 mg/kg (Group IV); method in brief: as §1
[56] = system: P388; test: Weight difference observed in survivors treated for antitumor activity against P388 Lymphocytic Leukemia system at a dose of 1600 mg/kg (Group II); method in brief: as §1
[57] = system: P388; test: Weight difference observed in survivors treated for antitumor activity against P388 Lymphocytic Leukemia system at a dose of 1600 mg/kg (Group IV); method in brief: as §1
[58] = system: P388; test: Number of Survivors determined for antitumor activity against P388 Lymphocytic Leukemia system on day 5 at a dose of 200 mg/kg (Group III)(6 out of 6)

## CC(C)C(O)(C(=O)OCC1=CC[N+]2([O-])CC[C@@H](O)C12)C(C)O (stereo in doubt; form 3)
[1]
  Survivors: 6
[2]
  Survivors: 6
[3]
  T/C: 109%
[4]
  T/C: 100%
[5]
  Survivors: 6
[6]
  T-C: -1.1
[7]
  T-C: -0.1
[8]
  T/C: 105%
[9]
  T-C: -0.1
[10]
  T-C: -0.4
[11]
  Survivors: 6
[12]
  T/C: 107%

## CC(C)[C@](O)(C(=O)OCC1=CC[N+]2([O-])CC[C@@H](O)[C@@H]12)[C@H](C)O (stereo partly drawn) [INDICINE N-OXIDE]
[13]
  Survivors: 6
[14]
  Survivors: 6
[15]
  Survivors: 5
[16]
  Survivors: 5
[17]
  Survivors: 6
[18]
  Survivors: 6
[19]
  Survivors: 6
[20]
  T/C: 191%
[21]
  T/C: 142%
[22]
  T-C: -3.2
[23]
  T-C: -3.3
[24]
  T-C: -4.7
[25]
  T-C: -2.6
[26]
  T/C: 117%
[27]
  T/C: 133%
[28]
  T/C: 120%
[29]
  T/C: 170%
[30]
  T/C: 140%
[31]
  T/C: 151%
[32]
  T/C: 145%
[33]
  Survivors: 6
[34]
  Survivors: 6
[35]
  Survivors: 6
[36]
  Survivors: 6
[37]
  T-C: -1.6
[38]
  T-C: -0.5
[39]
  T-C: -2.9
[40]
  T-C: -0.7
[41]
  T/C: 146%
[42]
  T-C: -1.6
[43]
  T-C: -1.9
[44]
  T-C: -4.3
[45]
  T-C: -1.7
[46]
  T-C: -2.2
[47]
  T-C: -5.8
[48]
  Survivors: 6
[49]
  Survivors: 6
[50]
  Survivors: 6
[51]
  Survivors: 6
[52]
  T/C: 160%
[53]
  T/C: 200%
[54]
  T/C: 200%
[55]
  T/C: 112%
[56]
  T-C: -3.7
[57]
  T-C: -2.9
[58]
  Survivors: 6
